The text below walks through data of ChEMBL document CHEMBL3804777, “Identification and Preclinical Pharmacology of BMS-986104: A Differentiated S1P1 Receptor Modulator in Clinical Trials” (ACS Med Chem Lett, 2016).

The source made the active and inactive calls. No cut-off for these calls is given here.

Series [1] has as its system Mus musculus. Put plainly: Reduction in body weight loss in SCID mouse with CD45RBhiCD4+ T-cell transfer-induced colitis model of inflammatory bowel disease at 1 mg/kg, po dosed daily for 5 weeks. The class given is functional, organism-based. The gist of the method: (§1)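 CD45RBhiCD4+ T-cell transfer colitis in mice; oral dosing at 1 mg/kg/day for 5 weeks, compared with vehicle. Read-outs: body weight, colon length, and colon gene expression by RT-PCR (IFN-γ, IL-2, CD4, B220, CD11b, Fcgr4, Ifit1, OASL2).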

Series [2] has as its system Mus musculus. Put plainly: Reduction in lymphocyte level in BALB/c mouse assessed as blood lymphocyte level at 30 mg/kg, po after 24 hrs by hematology analysis (reference value: 5.13 to 8.02 10^3/mm3). Format: functional.
The subject of series [3] is Mus musculus. Briefly: Reduction in lymphocyte level in BALB/c mouse assessed as blood lymphocyte level at 10 mg/kg, po after 24 hrs by hematology analysis (reference value: 5.13 to 8.02 10^3/mm3). Format: functional.
The subject of series [4] is Mus musculus. Put plainly: Pulmonary toxicity in BALB/c mouse assessed as BAL protein levels at 30 mg/kg, po after 24 by hematology analysis (reference value: 8.2 to 8.3 mg/dL). Format: organism-based. The settings on record: in vivo.
For series [5], the system named is Mus musculus. Put plainly: Pulmonary toxicity in BALB/c mouse assessed as BAL protein levels at 0.5 mg/kg, po after 24 by hematology analysis (reference value: 8.2 to 8.3 mg/dL). The class given is organism-based. The settings on record: in vivo.
Series [6] deals with Mus musculus. Briefly: Reduction in CD11b gene expression in SCID mouse with CD45RBhiCD4+ T-cell transfer-induced colitis model of inflammatory bowel disease at 5 mg/kg, po dosed every other day for 5 weeks by RT-PCR method. The settings on record: 840 h. The class given is functional. A digest of the protocol: (§2)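 CD45RBhiCD4+ T-cell transfer colitis in mice; oral alternate-day dosing for 5 weeks, compared with vehicle. Read-outs: body weight, colon length, histological colon inflammation and tissue damage, and colon gene expression by RT-PCR (IFN-γ, IL-2, CD4, B220, CD11b, Fcgr4, Ifit1, OASL2).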

In series [7] the test system is Mus musculus. Put plainly: Reduction in CD4 gene expression in SCID mouse with CD45RBhiCD4+ T-cell transfer-induced colitis model of inflammatory bowel disease at 5 mg/kg, po dosed every other day for 5 weeks by RT-PCR method. Format: functional. The settings on record: 840 h. The gist of the method: as §2
For series [8], the system named is Mus musculus. Put plainly: Reduction in Fcgr4 gene expression in SCID mouse with CD45RBhiCD4+ T-cell transfer-induced colitis model of inflammatory bowel disease at 5 mg/kg, po dosed every other day for 5 weeks by RT-PCR method. Format: functional. The settings on record: 840 h. The gist of the method: as §2
Series [9] relates to Mus musculus. Briefly: Reduction in IFNgamma gene expression in SCID mouse with CD45RBhiCD4+ T-cell transfer-induced colitis model of inflammatory bowel disease at 5 mg/kg, po dosed every other day for 5 weeks by RT-PCR method. The class given is functional. Conditions: 840 h. A digest of the protocol:
as §2

The test system of series [10] is Mus musculus. Briefly: Reduction in B220 gene expression in SCID mouse with CD45RBhiCD4+ T-cell transfer-induced colitis model of inflammatory bowel disease at 5 mg/kg, po dosed every other day for 5 weeks by RT-PCR method. Format: functional. Conditions: 840 h. The gist of the method:
as §2

In series [11] the test system is Mus musculus. Briefly: Reduction in IL2 gene expression in SCID mouse with CD45RBhiCD4+ T-cell transfer-induced colitis model of inflammatory bowel disease at 5 mg/kg, po dosed every other day for 5 weeks by RT-PCR method. The class given is functional. The settings on record: 840 h. The gist of the method: as §2
Series [12] has as its system Mus musculus. Briefly: Reduction in Ifit1 gene expression in SCID mouse with CD45RBhiCD4+ T-cell transfer-induced colitis model of inflammatory bowel disease at 5 mg/kg, po dosed every other day for 5 weeks by RT-PCR method. The class given is functional. Conditions: 840 h. The gist of the method:
as §2

Series [13] concerns Mus musculus. Briefly: Reduction in lymphocyte level in BALB/c mouse assessed as blood lymphocyte level at 0.5 mg/kg, po after 24 hrs by hematology analysis (reference value: 5.13 to 8.02 10^3/mm3). The class given is functional.
The subject of series [14] is Mus musculus. Put plainly: Induction of colon length shortening in SCID mouse with CD45RBhiCD4+ T-cell transfer-induced colitis model of inflammatory bowel disease at 1 mg/kg, po dosed daily for 5 weeeks. The class given is functional, organism-based. The gist of the method: as §1
In series [15] the test system is Mus musculus. Briefly: Reduction in OASL2 gene expression in SCID mouse with CD45RBhiCD4+ T-cell transfer-induced colitis model of inflammatory bowel disease at 5 mg/kg, po dosed every other day for 5 weeks by RT-PCR method. Format: functional. The settings on record: 840 h. A digest of the protocol:
as §2

The test system of series [16] is Mus musculus. Put plainly: Pulmonary toxicity in BALB/c mouse assessed as BAL protein levels at 10 mg/kg, po after 24 by hematology analysis (reference value: 8.2 to 8.3 mg/dL). Format: organism-based. Conditions: in vivo.
Series [17] has as its system Heart. Put plainly: Toxicity in guinea pig heart assessed as reduction in ventricular rate at 100 nM after 10 mins by ECG analysis. The class given is tissue-based, Cavia porcellus, Cardiac ventricle. The settings on record: 0.1 µM. The gist of the method:
(§3)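 Isolated guinea pig hearts perfused with the phosphate at the stated concentrations; ventricular rate and atrioventricular conduction (third-degree AV block) monitored.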

For series [18], the system named is Heart. Put plainly: Toxicity in guinea pig heart assessed as third degree AV block at 300 nM after 10 mins by ECG analysis. The class given is tissue-based, Cavia porcellus. Conditions: 0.3 µM. A digest of the protocol: as §3
Series [19] can be described thus: Toxicity in human-inducible pluripotent stem cell-derived Cardiomyocyte assessed as reduction in cardiomyocyte beating after 2 hrs. The settings on record: cardiac muscle cell. A digest of the protocol:
(§4)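 Cultured human iPSC-derived cardiomyocytes expressing S1P1 and S1P3, exposed to a range of concentrations of the phosphate; beating rate measured and the no-effect concentration determined.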

In series [20] the test system is Heart. Briefly: Toxicity in guinea pig heart assessed as third degree AV block at 1 nM after 10 mins by ECG analysis. Format: tissue-based, Cavia porcellus. The settings on record: 0.001 µM. The gist of the method: as §3
Series [21] has as its system Heart. Put plainly: Toxicity in guinea pig heart assessed as reduction in ventricular rate at 1 nM after 10 mins by ECG analysis. The class given is tissue-based, Cavia porcellus, Cardiac ventricle. Conditions: 0.001 µM. The gist of the method:
as §3

For series [22], the system named is Mus musculus. Briefly: Reduction of blood lymphocyte level in BALB/c mouse administered through oral gavage after 24 hrs by hematology analysis. The settings on record: for ED50: po. Format: functional, organism-based.
Series [23] in a line: Toxicity in human-inducible pluripotent stem cell-derived Cardiomyocyte assessed as reduction in cardiomyocyte beating at 1 nM after 2 hrs. Conditions: cardiac muscle cell, 0.001 µM. Further details: scale not given: the % may be the effect or the level left. A digest of the protocol: as §4
A short description of series [24]: Toxicity in human-inducible pluripotent stem cell-derived Cardiomyocyte assessed as reduction in cardiomyocyte beating at 0.1 nM after 2 hrs. The settings on record: cardiac muscle cell, 0.0001 µM. A digest of the protocol:
as §4

The target in series [25] is T1, Sphingosine 1-phosphate receptor 4 (Homo sapiens, UniProt O95977).
T1 sequence (O95977 whole entry): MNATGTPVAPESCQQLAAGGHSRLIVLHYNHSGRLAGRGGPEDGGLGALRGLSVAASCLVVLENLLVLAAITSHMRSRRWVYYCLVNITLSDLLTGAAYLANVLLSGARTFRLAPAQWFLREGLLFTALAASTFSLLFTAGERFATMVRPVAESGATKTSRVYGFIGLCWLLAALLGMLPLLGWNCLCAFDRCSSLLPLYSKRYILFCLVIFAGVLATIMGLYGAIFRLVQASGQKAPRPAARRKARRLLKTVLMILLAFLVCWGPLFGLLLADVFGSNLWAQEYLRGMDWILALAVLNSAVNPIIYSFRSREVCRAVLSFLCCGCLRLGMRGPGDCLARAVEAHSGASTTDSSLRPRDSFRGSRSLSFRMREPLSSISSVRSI
Briefly: Agonist activity at human S1P4 receptor by GTPgammaS binding assay. Format: functional.

The target in series [26] is Sphingosine 1-phosphate receptor 5 (Homo sapiens, UniProt Q9H228). Put plainly: Agonist activity at human S1P5 receptor by GTPgammaS binding assay. The class given is functional.
The target of series [27] is T2, Sphingosine 1-phosphate receptor 1 (Homo sapiens, UniProt P21453). Put plainly: Agonist activity at human S1P1 receptor expressed in CHO cells assessed as ERK phosphorylation after 7 mins by alphaLISA. Format: cell-based.
In series [28] the test system is Heart. Briefly: Toxicity in guinea pig heart assessed as reduction in ventricular rate at 1000 nM after 10 mins by ECG analysis. Format: tissue-based, Cavia porcellus, Cardiac ventricle. The settings on record: 1 µM. A digest of the protocol:
as §3

Series [29] deals with Heart. Briefly: Toxicity in guinea pig heart assessed as third degree AV block at 100 nM after 10 mins by ECG analysis. The class given is tissue-based, Cavia porcellus. Conditions: 0.1 µM. The gist of the method: as §3
Series [30] concerns Heart. Put plainly: Toxicity in guinea pig heart assessed as third degree AV block at 1000 nM after 10 mins by ECG analysis. The class given is tissue-based, Cavia porcellus. Conditions: 1 µM. The gist of the method:
as §3

Series [31] addresses T3, Sphingosine 1-phosphate receptor 3 (Homo sapiens, UniProt Q99500). Put plainly: Antagonist activity at human S1P3 receptor by GTPgammaS binding assay. The class given is functional.
In series [32] the target is T3, Sphingosine 1-phosphate receptor 3. Put plainly: Agonist activity at human S1P3 receptor by GTPgammaS binding assay. Format: functional.
Series [33] addresses T2, Sphingosine 1-phosphate receptor 1. Briefly: Agonist activity at human S1P1 receptor expressed in CHO cells assessed as cAMP accumulation after 30 mins by HTRF analysis. The class given is functional, cell-based.
For series [34] the target is unchanged. Put plainly: Agonist activity at human S1P1 receptor expressed in CHO cells co-expressing GFP assessed as cellular internalization after 45 mins by Hoechst assay. The class given is cell-based.

T2 sequence (P21453 whole entry): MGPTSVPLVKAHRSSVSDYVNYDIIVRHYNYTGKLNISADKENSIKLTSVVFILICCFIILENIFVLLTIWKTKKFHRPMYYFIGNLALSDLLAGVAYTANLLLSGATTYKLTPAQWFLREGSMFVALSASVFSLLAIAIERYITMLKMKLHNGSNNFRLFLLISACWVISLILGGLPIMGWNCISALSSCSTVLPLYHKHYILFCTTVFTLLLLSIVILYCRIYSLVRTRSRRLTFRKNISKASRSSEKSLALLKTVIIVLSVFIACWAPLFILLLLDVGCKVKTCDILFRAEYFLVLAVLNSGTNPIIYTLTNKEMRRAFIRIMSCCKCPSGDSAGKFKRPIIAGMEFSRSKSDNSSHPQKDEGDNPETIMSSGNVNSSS
T3 sequence (Q99500 whole entry): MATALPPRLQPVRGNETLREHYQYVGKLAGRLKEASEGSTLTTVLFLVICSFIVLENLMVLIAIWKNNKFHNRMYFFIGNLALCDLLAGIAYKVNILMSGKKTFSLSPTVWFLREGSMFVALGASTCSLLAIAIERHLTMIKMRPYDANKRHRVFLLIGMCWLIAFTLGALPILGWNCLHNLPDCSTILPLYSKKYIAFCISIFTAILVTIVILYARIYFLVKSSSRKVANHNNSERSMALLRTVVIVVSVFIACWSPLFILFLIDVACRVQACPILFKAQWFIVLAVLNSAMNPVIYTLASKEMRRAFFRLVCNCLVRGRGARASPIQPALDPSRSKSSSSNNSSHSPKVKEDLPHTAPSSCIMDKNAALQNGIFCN
Sphingosine 1-phosphate receptor 5, sequence (Q9H228 whole entry): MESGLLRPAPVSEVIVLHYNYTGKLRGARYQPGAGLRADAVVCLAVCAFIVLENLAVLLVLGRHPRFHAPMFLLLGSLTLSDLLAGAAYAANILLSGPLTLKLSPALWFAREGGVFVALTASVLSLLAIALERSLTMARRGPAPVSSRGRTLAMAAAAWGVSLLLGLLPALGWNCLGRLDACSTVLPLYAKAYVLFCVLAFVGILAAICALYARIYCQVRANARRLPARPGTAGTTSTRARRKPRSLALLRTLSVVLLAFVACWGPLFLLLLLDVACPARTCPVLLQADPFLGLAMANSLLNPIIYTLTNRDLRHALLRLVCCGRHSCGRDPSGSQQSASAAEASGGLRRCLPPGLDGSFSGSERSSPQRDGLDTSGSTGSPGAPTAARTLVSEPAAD

`CCCCCCCCc1ccc(CCC(N)(CO)CO)cc1` [FINGOLIMOD]: the inhibition result in series [1] was “Active”. In addition, the Activity in [2] came to 0.29 ×10³ /mm3; in series [3], 0.92 ×10³ /mm3; in [4], 71 mg/dL; in series [5] it was 7.5 mg/dL; in [13], 1.28 ×10³ /mm3; in series [16] it was 34.2 mg/dL. Further, the inhibition in vivo at 5 mg/kg was determined as 45% in series [6]; 60% in series [7]; 25% in [8]; 30% in series [9]; 55% in [10]; 68% in series [11]. For the same compound, the inhibition in vivo at 5 mg/kg in series [12] turned out to be 16%; in series [15], 7%. Also, in series [14], the result was Active.
`CCc1cc(/C(C)=N/OCc2ccc(C3CCCCC3)c(C(F)(F)F)c2)ccc1CN1CC(C(=O)O)C1` [SIPONIMOD]: the Activity result in series [17] and in series [18] was “Toxic” in each case.
`CCCCCCCCc1ccc(CCC(N)(CO)COP(=O)(O)O)cc1` (stereo not given): the Activity result in [19] was “Dose-dependent effect”; in [20], “Toxic”; in series [21], 32 bpm; in series [23], 35%; in series [24], “Non-toxic”. The EC50 in series [22] was 5.6 nM; in series [25] it was 0.09 nM. This compound yielded an ED50 in [22] of 0.017 mg/kg.
Regarding `CCCCCC[C@@H]1CCc2cc([C@H]3CC[C@](N)(COP(=O)(O)O)C3)ccc2C1`, the EC50 in [26] was 10.7 nM; in series [27], 8.16 nM; in series [22], 7.9 nM; in series [32], greater than 1000 nM; in [25], 10.5 nM; in series [33], 0.006 nM. Further, the EC50 in [34] was found to be 0.114 nM. Moreover, the Activity result is given as “Toxic” in [28]; “Non-toxic” in [29]; “Toxic” in series [30]; “Non-toxic” in series [17]; “Non-toxic” in series [23]. Also, in series [22], the 50% effect level (ED50) was put at a dose of 0.12 mg/kg. This compound also had an IC50 in series [31] greater than 1000 nM.
